Screening results: PubChem BioAssay, The Scripps Research Institute Molecular Screening Center
MC4R barr agon = agonists of human melanocortin 4 receptor (MC4R) beta-arrestin. P32245. U2OS MC4R beta-arrestin complementation, luminescence; percent of melanotan II response, DMSO zero. activation, % at 8.9 µM. actives 0.98% (n = 360,000). AID 540308;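 active = activation above a per-plate cutoff, the mean activation of sample wells on that plate plus 3 SD, cut at about 8% in these data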
Target sequence (P32245 whole entry, looked up): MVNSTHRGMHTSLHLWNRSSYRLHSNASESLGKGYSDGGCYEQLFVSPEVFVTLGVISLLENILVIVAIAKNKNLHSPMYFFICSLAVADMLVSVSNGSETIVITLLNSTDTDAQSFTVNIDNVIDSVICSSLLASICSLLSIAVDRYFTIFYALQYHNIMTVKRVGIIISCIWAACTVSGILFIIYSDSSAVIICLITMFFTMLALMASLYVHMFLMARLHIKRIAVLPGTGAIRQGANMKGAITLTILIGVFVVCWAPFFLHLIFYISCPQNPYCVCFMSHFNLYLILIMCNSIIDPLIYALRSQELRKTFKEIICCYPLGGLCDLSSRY
MOR-DOR inv ag = inverse agonist of human OPRM1-OPRD1 heterodimerization. P35372+P41143. actives 0.21% (n = 340,000). inhibition, % at 9.3 µM. cell-based MOR-DOR heterodimer luminescence, inverse agonism; in the data active = inhibition above about 22%, passing the limit was not always enough;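 note: 0% = cells with DMSO and 100% = wells without cells with DMSO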
MOR-DOR ag-1 = OPRM1-OPRD1 heterodimerization agonism. P35372+P41143. cells, luminescence. activation, % at 9.3 µM. actives 0.3% (n = 340,000). AID 504326;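 note: 0% = vehicle-treated cells and 100% = reference agonist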
HTR5A ag ctr = HTR5A agonism, opioid heterodimer counter-screen; actives 0.61% (n = 340,000); HTR5A agonist assay, luminescence, cell-based; P47898; AID 504692; activation, % at 9.3 µM; in the data active = activation mostly above about 9.5%, no sharp cut-off; inactive = mostly below about 7.6%;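 note: 0% = cells with vehicle only and 100% = reference agonist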
Target sequence (P47898 whole entry, looked up): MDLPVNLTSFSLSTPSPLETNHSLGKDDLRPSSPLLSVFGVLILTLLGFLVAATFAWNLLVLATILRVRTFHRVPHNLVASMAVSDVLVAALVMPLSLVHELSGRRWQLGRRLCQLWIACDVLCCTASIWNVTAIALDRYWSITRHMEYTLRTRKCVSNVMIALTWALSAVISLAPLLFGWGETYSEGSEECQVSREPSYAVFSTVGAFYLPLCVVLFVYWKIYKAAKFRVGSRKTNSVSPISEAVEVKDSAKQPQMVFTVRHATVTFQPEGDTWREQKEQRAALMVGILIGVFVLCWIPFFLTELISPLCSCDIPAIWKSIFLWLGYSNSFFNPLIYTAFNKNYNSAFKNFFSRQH
MC4R antag cAMP = human MC4R antagonism in cAMP assay. MC4R-expressing cells, MTII-stimulated cAMP, LANCE TR-FRET. inhibition, % at 6.5 µM. actives 0.48% (n = 360,000). P32245;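 active = inhibition above its plate's cutoff, the mean of tested wells on that plate plus 3 SD, cut at about 29% in these data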;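 note: 0% = Melanotan II alone and 100% = Melanotan II plus saturating MCL0020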
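material = U2OS cells stably expressing human melanocortin 4 receptor (MC4R) | also added = Melanotan II challenge | dosing = single nominal compound dose of 6.5 µM | detection = TR-FRET with Eu-cAMP and labeled anti-cAMP, 671 nm | replication = singlicate | timing = compound 30 min, challenge 1 h, detection 1 h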
HTR5A inv ag = counter-screen for OPRM1-OPRD1 inverse agonists: human HTR5A inverse agonism; P47898; HTR5A cell line, luminescence; inhibition, % at 9.3 µM; actives 0.083% (n = 340,000); AID 504634; in the data active = inhibition mostly above about 23%, no sharp cut-off; inactive = mostly below about 18%;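 note: 0% = cells with DMSO and 100% = no-cell wells with DMSO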
MOR-DOR ag-2 = counter-screen for HTR5A agonists: OPRM1-OPRD1 heterodimerization agonism; shares compounds with HTR5A ag ctr; U2OS counter-screen cells, complementation luminescence, 3 h; activation, % at 9.3 µM; actives 13% (n = 800)
HTR5A ag confirm = HTR5A (human) agonism, confirmation. shares compounds with HTR5A ag ctr. HTR5A agonist cell assay, luminescence. activation, % at 9.3 µM. actives 17% (n = 800); in the data active = activation above about 17%;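 note: 0% = cells with vehicle only and 100% = full reference agonist response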
Starred values were filed as active, the others as inactive; . = no result given. Compounds with a hit are over-represented: about 2.4% of the library has one in this group of screens. Cut-off read from the data, not from the text of the source, unless noted: active = activation above about 18%; inactive = the rest.

SMILES | MC4R barr agon | MOR-DOR inv ag | MOR-DOR ag-1 | HTR5A ag ctr | MC4R antag cAMP | HTR5A inv ag | MOR-DOR ag-2 | HTR5A ag confirm
O=c1[nH][nH]c(-c2ccccc2)c1C=Nc1ccc(OC(F)(F)F)cc1 | 0 | 16 | -2 | -4 | 0 | -8 | . | .
O=C(Nc1nc(OCC(F)(F)F)cnc1/C=C\c1ccccc1)c1ccccc1 | 2 | . | . | . | 10 | . | . | .
CC(C)N1CCc2c(sc(NC(=O)c3ccc4ccccc4c3)c2C(N)=O)C1 | -1 | -17 | 3 | 18* | 7 | -27 | 4 | 18*
Cc1ccc(C(=O)NNC2=Nc3cccc4cccc2c34)cc1 | -1 | -24 | 4 | 7 | 2 | -10 | . | .
Cc1ccc(S(=O)(=O)NN=C2C3CC4CC(C3)CC2C4)cc1 | -2 | 20 | -4 | 15* | 7 | 0 | 0 | 2
CCSc1nnc(NC(=O)c2ccco2)s1 | -2 | 15 | -3 | 1 | 3 | -3 | . | .
Cc1[nH]n(-c2ccc([N+](=O)[O-])cc2)c(=O)c1C=NCCc1c[nH]c2ccccc12 | 8.4* | -5 | 1 | 34* | 5 | -100 | 3 | 10
Cc1ccc(C)c(NC(=O)NNS(=O)(=O)c2ccc(C)c(C)c2)c1 | 3 | 10 | -2 | 5 | 1 | -4 | . | .
COC(=O)CCC[C@H]1CC2(C[C@H](CCCO[Si](C)(C)C(C)(C)C)N1C(=O)OC(C)(C)C)OCCO2 | -1 | 5 | -1 | 16* | 1 | -40 | 119* | 2
Cc1ccc(CNC(=O)c2nnn(CC(=O)Nc3cc(C)cc(C)c3)c2N)cc1 | -1 | 11 | -2 | 0 | -7 | 1 | . | .
COc1ccc(NC(=O)CSc2nc3ccccc3c(=O)[nH]2)cc1S(N)(=O)=O | 0 | 13 | -3 | 21* | -1 | -50 | 0 | 6
O=C(NCc1ccccc1)c1cc2ccccc2oc1=O | -1 | 15 | -3 | 5 | 2 | -20 | . | .
CNC(=S)N1N=C(c2ccc(C)cc2)CC1c1ccc(Br)cc1 (stereo not drawn) | 0 | -7 | 1 | 18* | -2 | -43 | 1 | 4
CSc1cccc(NC(=O)c2ccc(NC3=NC4CS(=O)(=O)CC4S3)cc2)c1 (stereo not drawn) | -1 | 5 | -1 | -7 | 9 | 8 | . | .
Cc1nc(C#N)c(N/N=C/c2c(F)cccc2Cl)o1 | 1 | -1 | 0 | -2 | 2 | 7 | . | .
COC(=O)c1ccc(NC(=O)c2ccc3c(c2)OCO3)cc1 | -1 | 1 | 0 | 0 | -2 | -29 | . | .
Cc1ccc(S(=O)(=O)N/N=C\C=C\c2ccccc2)cc1 | 1 | -12 | 2 | 38* | 6 | -74 | 1 | 4
Cc1ccc(CNC(=O)CC(C)S(=O)(=O)c2cc3c(cc2C)NC(=O)CO3)cc1 (stereo not drawn) | 0 | 14 | -3 | -1 | 1 | 2 | . | .
COc1ccc(CNc2ncc(-c3ccc(Br)cc3)n2C)cc1OC | -2 | 8 | -2 | 0 | 13 | 1 | . | .
CCN(CC)CCN(C(=O)c1ccc(S(=O)(=O)N(C)C2CCCCC2)cc1)c1nc2c(C)cccc2s1 | -4 | 14 | -3 | 1 | 13 | -3 | . | .
Cc1nc(NC(=O)COc2ccccc2)sc1C(=O)Nc1cccc(Cl)c1 | 5 | -16 | 3 | 18* | 5 | -46 | 4 | 4
O=c1[nH]c(C2CCN(S(=O)(=O)Cc3ccccc3)CC2)nc2c1nnn2Cc1cccc(Cl)c1 | -2 | -13 | 2 | 14* | -19 | -43 | 1 | 1
COc1ccc(C(=O)N2CCN(c3ccccc3Cl)CC2)cc1S(=O)(=O)NC1CC1 | -2 | 0 | 0 | 18* | 12 | -44 | 96* | 3
CCNC(=O)c1ccc(-n2nc(C(F)(F)F)c3c2CCCC3)cc1 | 2 | 4 | -1 | 16* | 2 | -79 | 1 | 36*
COc1ccc(OCCCC(=O)Nc2nc(C)c(C(C)=O)s2)cc1 | -2 | -6 | 1 | -1 | 1 | 3 | . | .
SMILES | MC4R barr agon | MOR-DOR inv ag | MOR-DOR ag-1 | HTR5A ag ctr | MC4R antag cAMP | HTR5A inv ag | MOR-DOR ag-2 | HTR5A ag confirm
Cc1cc(=O)c(C(=O)O)nn1-c1ccccc1C(F)(F)F | 0 | 0 | 0 | 15* | 18 | -4 | 0 | -2
O=C(c1ccccc1)c1ccc(N2CCN(C(=O)c3ccc(F)cc3F)CC2)c(F)c1 | -1 | . | . | . | 0 | . | . | .
CCN(CC)c1ccc(-c2nn3c(-c4n[nH]c5c4CCC5)nnc3s2)cc1 | 5 | 9 | -2 | 16* | -17 | -18 | 9 | 9
CCn1ncc(/C=N\NC(=O)c2csc3ccccc23)c1C | -4 | 16 | -3 | 18* | -21 | -71 | 49* | -4
COc1ccccc1CN(C)C(=O)CN1CCN(C(=O)c2cccs2)CC1 | -2 | 16 | -4 | 15* | -5 | 10 | 1 | 32*
COc1ccc(Nc2nnc(Cc3ccccc3)c(=O)[nH]2)c(OC)c1 | 0 | -14 | 2 | 17* | -3 | -31 | 4 | -1
O=C(CSc1nc2ccccc2o1)Nc1ccc(N2CCOCC2)cc1 | -1 | 11 | -2 | 3 | 2 | 3 | . | .
O=C(Nc1nc(-c2cccs2)cs1)c1cccc(S(=O)(=O)N2CCCCCC2)c1 | -2 | -4 | 1 | 3 | -2 | 20 | . | .
COc1ccc([N+](=O)[O-])cc1NC(=O)CCSCCc1ccccn1 | 0 | 18 | -3 | -3 | -3 | -19 | . | .
CCOc1ccc(/C=C/C(=O)Nc2ccc3[nH]c(=O)[nH]c3c2)cc1 | -2 | 3 | -1 | 5 | -3 | -3 | . | .
CCOc1cccc2sc(=NC(=O)c3ccco3)n(CC(=O)OC)c12 | 0 | 12 | -2 | -1 | -3 | 12 | . | .
CN1CCN(S(=O)(=O)c2ccc(NC(=O)Nc3cccc(Cl)c3)cc2)CC1 | 2 | -33 | 6 | 17* | 0 | -89 | 8 | 7
Cc1ccc(-c2nc(NC(=O)c3nn(C)cc3[N+](=O)[O-])sc2C)cc1C | 3 | -80 | 14 | 17* | -6 | 2 | 24* | 12
Cc1ccc(C(=O)OCn2ncc(Cl)c(Cl)c2=O)cc1 | 0 | -10 | 2 | 13 | -2 | -31 | . | .
O=C(NCCc1ccc2c(c1)OCCO2)c1ccc(F)cc1 | 0 | 5 | -1 | 4 | 12 | 12 | . | .
NS(=O)(=O)c1ccc(F)c(C(=O)O)c1 | -4 | -1 | 0 | 5 | 1 | -15 | . | .
Cc1cccc(C)c1NC(=O)c1nc(S(=O)(=O)Cc2ccccc2)ncc1Cl | -6 | 30 | -6 | -3 | -1 | 10 | . | .
CCC(CC)C(=O)N(C)c1c(C)nc2c(OCC(=O)N(C)C)cccn12 | -1 | . | . | . | 1 | . | . | .
